Screening results (PubChem)
Env fusion inh = inhibitors of HIV Env-mediated cell fusion; HeLa-JRFL Env/CEM21 cell fusion, luciferase; inhibition, % at 12.3 µM; 360,000 compounds, 1.1% hits;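 active = mean replicate inhibition score of at least 50 and every replicate individually at or above 50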;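 also: 0% = plate neutral controls and 100% = maraviroc near 300 nM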
FXN GAA850 act = activators of GAA850 frataxin (FXN) promoter; AID 540364; 360,000 compounds, 0.56% hits; activation, % at 6 µM; HEK293 lucGAA850 FXN promoter luciferase reporter, 24 h; percent of 10 µM SAHA response;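 active = activation above the average of all compounds screened plus 3 SD, cutoff fixed separately per campaign, cut at about 7.5% in these data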;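 also: 0% = DMSO wells and 100% = 10 µM SAHA wells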
NR2E3 ag-1 = activates human photoreceptor nuclear receptor NR2E3. GST-NR2E3/biotin-RetCOR TR-FRET, 1536-well. inhibition of corepressor binding, % at 4.78 µM. 320,000 compounds, 0.12% hits. AID 2300;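 active = percent inhibition above the cutoff of mean plus 3 SD of all tested compounds, set per screening campaign, cut at about 20% in these data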;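 also: 0% = DMSO wells and 100% = biotin wells as full block of FRET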
Target sequence (Q9Y5X4 whole entry, looked up): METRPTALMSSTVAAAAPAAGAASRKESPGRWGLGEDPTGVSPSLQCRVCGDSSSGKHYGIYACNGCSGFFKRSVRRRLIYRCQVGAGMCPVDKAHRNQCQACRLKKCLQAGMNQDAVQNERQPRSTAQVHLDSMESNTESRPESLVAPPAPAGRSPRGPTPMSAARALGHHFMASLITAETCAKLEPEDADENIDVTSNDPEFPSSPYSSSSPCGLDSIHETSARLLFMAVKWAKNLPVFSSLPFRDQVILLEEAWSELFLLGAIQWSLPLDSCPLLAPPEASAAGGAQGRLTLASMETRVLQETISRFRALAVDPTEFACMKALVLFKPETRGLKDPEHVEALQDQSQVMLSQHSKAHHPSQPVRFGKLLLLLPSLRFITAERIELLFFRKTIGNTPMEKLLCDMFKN
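Format: 1536-well format; test system: GST-NR2E3 and biotin-RetCOR proteins; read-out basis: percent inhibition of TR-FRET ratio; timing: 5 h incubation at 4 °C; detection: time-resolved FRET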
GalR3 antagonist = blocks the human galanin receptor 3; HEK293 GalR3-CNG cAMP membrane potential fluorescence; galR3 body fused to GalR1 C-terminus; inhibition, % at 3 µM; 360,000 compounds, 0.44% hits; AID 651719;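 active = inhibition above the screen-wide average plus 3 SD, cut at about 13% in these data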;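 also: forskolin and galanin both at EC90 stimulate the cells; cAMP rise reported by CNG channel membrane potential dye signal; 0% = forskolin plus galanin with DMSO and 100% = forskolin alone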
V-ATPase pH = yeast V-ATPase proton transport regulation by pHLuorin; S. cerevisiae, pHLuorin cytosolic pH fluorescence; response, % at 10 µM; 350,000 compounds, 0.37% hits; AID 504577; in the data active = response mostly above about 7.3%, no sharp cut-off; inactive = mostly below about 5.4%; also: actives read high
NR2E3 ag-2 = agonists of human NR2E3 nuclear receptor. Q9Y5X4. CHO-S Gal4-NCOR/VP16-NR2E3 two-hybrid, luciferase. inhibition of corepressor binding, % at 3.98 µM. 360,000 compounds, 0.35% hits. AID 602229;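 active = inhibition above the mean of all tested compounds plus 3 SD, cut at about 70% in these data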;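 also: 0% = DMSO with NR2E3 transfected cells and 100% = cells lacking NR2E3 construct; higher means lower luciferase signal from less NR2E3 corepressor binding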
An asterisk follows results filed as active; i = inactive; . = no result shown; [ ] = dose if it differs, or a comment. In the library only some 2.2% were active in any assay of this set; here they are far more common.

SMILES	Env fusion inh	FXN GAA850 act	NR2E3 ag-1	GalR3 antagonist	V-ATPase pH	NR2E3 ag-2
O=C(c1ccc2ncsc2c1)N1CCN(c2nc3ccccc3s2)CC1	76*	-2	3	-5	2	13
C[C@@H]1CNC(=O)c2c(C(=O)N3CCN(c4ccccc4)CC3)ncn21	89*	.	.	-6	.	.
C[C@H]1CN([C@@H](C)CO)C(=O)Cc2cc(NC(=O)Cc3cn(C)c4ccccc34)ccc2O[C@H]1CN(C)S(=O)(=O)c1ccccc1	67*[16.7 µM]	.	.	.	.	.
COc1ccc(Cl)cc1NC(=O)CN(C)CC(=O)Nc1ccccc1-c1ccccc1	63*	1	1	-7	2	-20
COCC#Cc1cnc2c(c1)C(=O)N([C@@H](C)CO)C[C@H](C)[C@@H](CN(C)C)O2	-77[16.7 µM]	.	.	.	.	.
CC(=O)N(C)C[C@H]1Oc2cc(C#CC(C)C)ccc2S(=O)(=O)N([C@H](C)CO)C[C@H]1C	-3[16.7 µM]	.	.	.	.	.
COc1ccccc1C(=O)Nc1ccc2c(c1)OC[C@H](C)N(C(C)=O)C[C@H](C)[C@H](OC)CN(C)C2=O	60*[16.7 µM]	.	.	.	.	.
Cc1cc(Cl)ccc1OCC(=O)NNC(=O)C1CSC2(C)CCC(=O)N12 (stereo not drawn)	71*	-1	2	-2	5	6
N#CC(C#N)=C1C=C2C=C(N3CCOCC3)CCC2CC1 (stereo not drawn)	13	-1	.	-4	16	-16
N#Cc1c(-c2ccco2)cc(C2CC2)nc1N	-62	6	2	-6	1	-4
O=C1[C@H](Cc2ccccc2)NCCCC[C@@H](c2ccco2)N1Cc1ccccc1	58*	0	.	-5	2	-8
CCOC(=O)C1=C(c2ccccc2)NC(SCC(=O)Nc2cccc(C)c2)=C(C#N)C1c1ccco1 (stereo not drawn)	111*	-1	0	-7	1	4
CC(C)(CNC(=O)c1cccc(S(=O)(=O)N2CCCCC2)c1)N1CCOCC1	63*	0	.	1	0	14
O=C(O)C(Cc1ccccc1)N1C(=O)/C(=C/C=C/c2ccco2)SC1=S (stereo not drawn)	11	-1	.	-3	8	-23
CC(C)COC(=O)NCCCOC(=O)Nc1ccccc1	.	-1	-3	-2	2	-16
Cc1ccc2[nH]c(C)c(/C=C/c3cc[n+](C)cc3)c2c1	60*	-2	.	-10	0	11
CO[C@@H]1CN(C)C(=O)c2ccc(NC(C)=O)cc2OC[C@@H](C)N(Cc2cncnc2)C[C@@H]1C	57*[16.7 µM]	.	.	.	.	.
CCCCN(C(=O)NC(=O)C1=C(N2CCOCC2)/C(=C/c2ccccc2)CC1)S(C)(=O)=O	.	2	-2	-8	1	-12
CCCN(C)C[C@@H]1Oc2ncc(-c3ccccc3)cc2C(=O)N([C@@H](C)CO)C[C@@H]1C	1[16.7 µM]	.	.	.	.	.
Cc1ccc(S(=O)(=O)N2C[C@H]3[C@H]4C(=O)N(C5CCCCC5)C(=O)[C@H]4CC(=O)[C@H]3[C@@H]2c2ccccc2Cl)cc1	59*	.	.	-7	.	-20
COc1cccc(NC(=O)C[C@H]2CC[C@H]3[C@@H](COc4ccc(NC(=O)c5ccccc5F)cc4C(=O)N3C)O2)c1	-7[16.7 µM]	.	.	.	.	.
Cc1cc(N2CCOCC2)nc(-c2ccccc2O)n1	20	3	3	-3	60*	16
COc1cccc(CN(C)C[C@@H]2OCc3cnnn3CCCC(=O)N([C@@H](C)CO)C[C@@H]2C)c1	-12[16.7 µM]	.	.	.	.	.
Cc1ccc(S(=O)(=O)N[C@H]2C=C[C@H](CC(=O)N3CCC(Cc4ccccc4)CC3)O[C@H]2CO)cc1	76*[16.7 µM]	.	.	.	.	.
CC(=O)c1ccc(C(=O)NC2CCCN(Cc3ccccc3F)C2)s1 (stereo not drawn)	-1	0	2	-3	1	15
SMILES	Env fusion inh	FXN GAA850 act	NR2E3 ag-1	GalR3 antagonist	V-ATPase pH	NR2E3 ag-2
CCN(CC)c1ccc2nc3ccc(N)cc3[n+](-c3ccccc3)c2c1	72*	-8	.	-7	-6	27
C[C@@H]1CCCCO[C@@H](CN(C)C(=O)Nc2cccc3ccccc23)[C@H](C)CN([C@H](C)CO)C(=O)c2cc(NC(=O)c3ccncc3)ccc2O1	9[16.7 µM]	.	.	.	.	.
COc1cccc(S(=O)(=O)N2CCC3(CC2)CN(C(=O)Nc2cccc(F)c2)[C@@H](CO)c2[nH]c4cc(OC)ccc4c23)c1	72*[16.7 µM]	.	.	.	.	.
COc1ccc(-c2cnnn2-c2ccc(NC(=O)/C=C/c3ccc(OC)c(OC)c3)cc2)cc1	12	1	1	-3	0	2
Cc1cccc(S(=O)(=O)N[C@H]2CC[C@@H](CCn3cc(-c4ccccn4)nn3)O[C@@H]2CO)c1	-3[16.7 µM]	.	.	.	.	.
O=C(N[C@@H]1CC[C@@H](CCNS(=O)(=O)c2ccc(F)cc2)O[C@H]1CO)C1CC1	-1[16.7 µM]	.	.	.	.	.
O=[N+]([O-])c1ccc2c(c1)C(=Nc1ccccc1)c1ccccc1-2	-30	1	.	-4	-6	-16
C[C@@H]1CN([C@H](C)CO)S(=O)(=O)c2ccc(C3=CCCCC3)cc2O[C@@H]1CN(C)S(=O)(=O)c1ccc(F)cc1	58*[16.7 µM]	.	.	.	.	.
C[C@@H]1CN([C@@H](C)CO)C(=O)Cc2cc(N(C)C)ccc2O[C@@H]1CN(C)Cc1ccc(Cl)c(Cl)c1	6[16.7 µM]	.	.	.	.	.
O=C1C(=Cc2ccccc2O)SC(=S)N1CCCN1CCOCC1	85*	0	.	-2	2	-39
c1ccc2c(c1)OCC(c1csc3ncnc(N4CCOCC4)c13)O2 (stereo not drawn)	70*	0	-2	-1	1	0
Cc1ccc2nc(SCC(=O)N/N=C/c3ccco3)cc(C)c2c1	2	0	-3	-4	1	-22
C[C@H](CO)N1C[C@H](C)[C@H](CN(C)Cc2cccnc2)OCc2ccccc2-c2c(n(C)c3ccccc23)C1=O	59*[16.7 µM]	.	.	.	.	.
Cc1c(Nc2cc(Cl)c3nonc3c2[N+](=O)[O-])c(=O)n(-c2ccccc2)n1C	i	13*	.	2	4	9
CCCCC[C@@H](C)N1C[C@H](COCc2ccccc2)Oc2cc(N3CCC[C@H]3C(N)=O)ccc2S1(=O)=O	76*	.	.	-8	.	0
COCCCn1c(SCc2ccc(OC)cc2)nc2cc(OC)c(OC)cc2c1=N	57*	3	-1	-4	0	-8
S=C(NCc1cccnc1)Nc1cccc2ccccc12	12	0	4	-4	1	-4
CNS(=O)(=O)c1ccc(OC)c(-c2nnc3c4ccccc4c(C)nn23)c1	.	7	2	5	-4	8
